From ChEMBL document CHEMBL4368909, “Identification of Dihydrofuro[3,4- d]pyrimidine Derivatives as Novel HIV-1 Non-Nucleoside Reverse Transcriptase Inhibitors with Promising Antiviral Activities and Desirable Physicochemical Properties” (J Med Chem, 2019)
Converted amounts (≈) assume the structure as drawn.

Assays:
[1] = Sub-acute toxicity in Kunming mouse assessed as effect on liver at 50 mg/kg/day, po administered for 2 weeks by hematoxylin and eosin staining-based assay; assay type: organism-based; details: in vivo, 336 h
Outline: (§1)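 Mice were dosed orally at 50 mg/kg/day for 2 weeks and observed for behavioural abnormalities during treatment. Organs were then examined by hematoxylin–eosin staining.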

[2] = system: Human immunodeficiency virus 1; experiment: Antiviral activity against HIV1 RES056 infected in human MT4 cells assessed as reduction in virus-induced cytopathic effect after 5 days by MTT assay; assay type: functional, organism-based; details: Human immunodeficiency virus 1, RES056, MT4, 120 h
[3] = system: Human immunodeficiency virus 1; experiment: Antiviral activity against HIV1 harboring reverse transcriptase E138K mutant infected in human MT4 cells assessed as reduction in virus-induced cytopathic effect after 5 days by MTT assay; assay type: functional, organism-based; details: Human immunodeficiency virus 1, MT4, 120 h
Cytochrome P450 2D6 = Cytochrome P450 2D6 (Homo sapiens, UniProt P10635); experiment: Inhibition of CYP2D6 in human liver microsomes using dextromethorphan as substrate after 10 mins in presence of NADPH; assay type: ADME
[4] = target: Voltage-gated inwardly rectifying potassium channel KCNH2 (Homo sapiens, UniProt Q12809); experiment: Inhibition of human ERG expressed in HEK293 cells at -80 mV holding potential by manual patch clamp assay
[5] = Aqueous solubility of the compound at pH at 7.4 by HPLC analysis; assay type: physicochemical; details: buffer, pH 7.4
Outline: (§2)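 Aqueous solubility read by HPLC in buffer at pH 2.0, 7.0 or 7.4.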

[6] = AUCt in Wistar rat at 20 mg/kg, po by LC-MS/MS analysis; assay type: ADME, organism-based; details: in vivo
Outline: (§3)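 Male/unspecified Wistar rats given one dose, 2 mg/kg intravenously or 20 mg/kg orally; plasma concentration–time profiles followed; PK parameters reported as mean ± SD, n = 5.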

[7] = Aqueous solubility of the compound at pH at 2 by HPLC analysis; assay type: physicochemical; details: buffer, pH 2; outline: as §2
[8] = Tmax in Wistar rat at 20 mg/kg, po by LC-MS/MS analysis; assay type: ADME, organism-based; details: in vivo; outline: as §3
Cytochrome P450 1A2 = target: T1, Cytochrome P450 1A2 (Homo sapiens, UniProt P05177); experiment: Inhibition of CYP1A2 in human liver microsomes using phenacetin as substrate after 10 mins in presence of NADPH; assay type: ADME
T1 sequence (P05177 whole entry): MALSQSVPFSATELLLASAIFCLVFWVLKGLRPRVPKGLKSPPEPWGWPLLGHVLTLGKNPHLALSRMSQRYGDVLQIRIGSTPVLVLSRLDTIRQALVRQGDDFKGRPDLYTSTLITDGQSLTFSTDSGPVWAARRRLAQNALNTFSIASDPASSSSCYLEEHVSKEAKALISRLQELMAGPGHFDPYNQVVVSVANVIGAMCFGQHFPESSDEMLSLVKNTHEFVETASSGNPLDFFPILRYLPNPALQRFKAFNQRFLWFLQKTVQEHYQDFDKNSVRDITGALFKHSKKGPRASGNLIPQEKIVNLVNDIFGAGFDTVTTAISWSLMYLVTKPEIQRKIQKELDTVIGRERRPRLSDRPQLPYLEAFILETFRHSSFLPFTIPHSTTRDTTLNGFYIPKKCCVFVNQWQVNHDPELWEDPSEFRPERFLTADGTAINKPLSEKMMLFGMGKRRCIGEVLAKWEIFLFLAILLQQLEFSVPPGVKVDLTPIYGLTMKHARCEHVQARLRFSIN

Cytochrome P450 2C19 = Cytochrome P450 2C19 (Homo sapiens, UniProt P33261); experiment: Inhibition of CYP2C19 in human liver microsomes using S-mephenytoin as substrate after 10 mins in presence of NADPH; assay type: ADME
[9] = system: Human immunodeficiency virus 1; experiment: Antiviral activity against HIV1 harboring reverse transcriptase Y188L mutant infected in human MT4 cells assessed as reduction in virus-induced cytopathic effect after 5 days by MTT assay; assay type: functional, organism-based; details: Human immunodeficiency virus 1, MT4, 120 h
[10] = Oral bioavailability in Wistar rat at 20 mg/kg by LC-MS/MS analysis; assay type: ADME, organism-based; details: in vivo; outline: as §3
[11] = system: Human immunodeficiency virus 1; experiment: Antiviral activity against HIV1 harboring reverse transcriptase F227L/V106A double mutant infected in human MT4 cells assessed as reduction in virus-induced cytopathic effect after 5 days by MTT assay; assay type: functional, organism-based; details: Human immunodeficiency virus 1, MT4, 120 h
[12] = Acute toxicity in Kunming mouse assessed as behavior abnormalities at 800 mg/kg, po measured after 2 weeks; assay type: organism-based; details: in vivo, 336 h
Outline: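 Kunming mice received a single intragastric dose of 800 mg/kg. Deaths and behaviour were observed over 2 weeks and compared with a control group.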

[13] = Half life in Wistar rat at 2 mg/kg, iv by LC-MS/MS analysis; assay type: ADME, organism-based; details: in vivo; outline: as §3
[14] = AUCt in Wistar rat at 2 mg/kg, iv by LC-MS/MS analysis; assay type: ADME, organism-based; details: in vivo; outline: as §3
[15] = Sub-acute toxicity in Kunming mouse assessed as effect on spleen at 50 mg/kg/day, po administered for 2 weeks by hematoxylin and eosin staining-based assay; assay type: organism-based; details: in vivo, 336 h; outline: as §1
[16] = AUC (0 to infinity) in Wistar rat at 2 mg/kg, iv by LC-MS/MS analysis; assay type: ADME, organism-based; design: dose 2 mg/kg, time infinity, route intravenous; details: in vivo; outline: as §3
[17] = system: Human immunodeficiency virus 1; experiment: Antiviral activity against HIV1 harboring reverse transcriptase L100I mutant infected in human MT4 cells assessed as reduction in virus-induced cytopathic effect after 5 days by MTT assay; assay type: functional, organism-based; details: Human immunodeficiency virus 1, MT4, 120 h
[18] = Protein binding in rat plasma at 2 uM after 5 hrs by LC/MS analysis; assay type: ADME, cell-free; details: read-out: PPB (converted)
[19] = Clearance in Wistar rat at 2 mg/kg, iv by LC-MS/MS analysis; assay type: ADME, organism-based; details: in vivo; outline: as §3
[20] = system: Human immunodeficiency virus 1; experiment: Antiviral activity against HIV1 harboring reverse transcriptase K103N mutant infected in human MT4 cells assessed as reduction in virus-induced cytopathic effect after 5 days by MTT assay; assay type: functional, organism-based; details: Human immunodeficiency virus 1, MT4, 120 h
[21] = system: Human immunodeficiency virus 1; experiment: Resistance factor, ratio of EC50 for HIV1 harboring reverse transcriptase Y188L mutant to EC50 for wild type HIV1; assay type: functional
Outline: (§4)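 The resistance factor is the EC50 against the mutant strain divided by the EC50 against wild-type HIV-1. Both were measured in MT-4 cells by MTT read-out of protection from virus-induced cytopathicity.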

[22] = Protein binding in human plasma assessed as recovery rate at 2 uM after 5 hrs by LC/MS analysis; assay type: ADME, cell-free
[23] = Sub-acute toxicity in Kunming mouse assessed as effect on kidneys at 50 mg/kg/day, po administered for 2 weeks by hematoxylin and eosin staining-based assay; assay type: organism-based; details: in vivo, 336 h; outline: as §1
[24] = Aqueous solubility of the compound at pH at 7 by HPLC analysis; assay type: physicochemical; details: buffer, pH 7; outline: as §2
[25] = system: Human immunodeficiency virus 1; experiment: Antiviral activity against HIV1 harboring reverse transcriptase Y181C mutant infected in human MT4 cells assessed as reduction in virus-induced cytopathic effect after 5 days by MTT assay; assay type: functional, organism-based; details: Human immunodeficiency virus 1, MT4, 120 h
[26] = Tmax in Wistar rat at 2 mg/kg, iv by LC-MS/MS analysis; assay type: ADME, organism-based; details: in vivo; outline: as §3
[27] = system: Human immunodeficiency virus 1; experiment: Resistance factor, ratio of EC50 for HIV1 harboring reverse transcriptase K103N mutant to EC50 for wild type HIV1; assay type: functional; outline: as §4
[28] = system: Human immunodeficiency virus 1; experiment: Resistance factor, ratio of EC50 for HIV1 harboring reverse transcriptase F227L/V106A double mutant to EC50 for wild type HIV1; assay type: functional; outline: as §4
[29] = system: Human immunodeficiency virus 2; experiment: Antiviral activity against HIV2 ROD infected in human MT4 cells assessed as reduction in virus-induced cytopathic effect after 5 days by MTT assay; details: Human immunodeficiency virus 2, ISOLATE ROD, MT4, 120 h

Voltage-gated inwardly rectifying potassium channel KCNH2, sequence (Q12809 whole entry): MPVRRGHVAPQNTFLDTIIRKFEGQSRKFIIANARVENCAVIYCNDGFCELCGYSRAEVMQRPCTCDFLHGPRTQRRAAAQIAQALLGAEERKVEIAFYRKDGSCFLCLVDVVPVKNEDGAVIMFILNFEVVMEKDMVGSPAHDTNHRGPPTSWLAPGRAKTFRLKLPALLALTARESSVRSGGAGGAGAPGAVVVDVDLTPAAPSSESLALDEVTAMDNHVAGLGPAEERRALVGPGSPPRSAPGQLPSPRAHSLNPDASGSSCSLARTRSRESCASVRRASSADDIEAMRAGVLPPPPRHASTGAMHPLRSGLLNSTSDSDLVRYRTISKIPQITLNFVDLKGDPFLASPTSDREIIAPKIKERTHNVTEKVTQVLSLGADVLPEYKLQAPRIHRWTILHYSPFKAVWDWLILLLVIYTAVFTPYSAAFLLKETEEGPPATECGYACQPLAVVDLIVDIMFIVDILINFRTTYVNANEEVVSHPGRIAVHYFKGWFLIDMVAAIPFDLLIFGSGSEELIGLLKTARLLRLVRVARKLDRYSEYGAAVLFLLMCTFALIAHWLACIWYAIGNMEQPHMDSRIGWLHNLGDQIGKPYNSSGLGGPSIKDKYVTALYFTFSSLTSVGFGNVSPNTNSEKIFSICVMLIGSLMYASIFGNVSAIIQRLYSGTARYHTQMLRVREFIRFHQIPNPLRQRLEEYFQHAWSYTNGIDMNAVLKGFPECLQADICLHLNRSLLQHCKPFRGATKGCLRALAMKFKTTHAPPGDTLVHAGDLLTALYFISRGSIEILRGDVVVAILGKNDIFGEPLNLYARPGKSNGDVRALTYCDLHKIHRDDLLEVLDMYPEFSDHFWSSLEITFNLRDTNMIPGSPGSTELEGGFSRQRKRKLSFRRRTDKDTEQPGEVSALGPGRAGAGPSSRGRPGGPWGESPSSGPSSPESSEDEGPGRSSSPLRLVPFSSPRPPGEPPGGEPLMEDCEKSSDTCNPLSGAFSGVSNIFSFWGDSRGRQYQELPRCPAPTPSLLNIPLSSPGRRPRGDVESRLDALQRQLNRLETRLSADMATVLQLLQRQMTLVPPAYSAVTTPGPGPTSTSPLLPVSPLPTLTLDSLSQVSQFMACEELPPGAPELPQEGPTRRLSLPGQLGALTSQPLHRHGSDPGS
Cytochrome P450 2D6, sequence (P10635 whole entry): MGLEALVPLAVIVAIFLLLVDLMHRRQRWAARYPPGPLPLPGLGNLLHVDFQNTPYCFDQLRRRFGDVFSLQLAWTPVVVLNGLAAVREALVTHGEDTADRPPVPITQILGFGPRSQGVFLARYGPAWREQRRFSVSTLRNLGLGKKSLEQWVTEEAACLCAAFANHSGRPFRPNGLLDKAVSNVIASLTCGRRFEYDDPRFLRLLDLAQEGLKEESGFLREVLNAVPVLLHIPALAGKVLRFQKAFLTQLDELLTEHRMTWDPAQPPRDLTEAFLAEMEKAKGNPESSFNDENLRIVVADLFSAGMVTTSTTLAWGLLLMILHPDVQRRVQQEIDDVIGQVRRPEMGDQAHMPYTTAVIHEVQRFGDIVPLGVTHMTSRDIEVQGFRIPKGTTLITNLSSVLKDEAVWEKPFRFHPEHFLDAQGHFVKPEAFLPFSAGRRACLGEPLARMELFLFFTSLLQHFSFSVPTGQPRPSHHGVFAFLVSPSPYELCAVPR
Cytochrome P450 2C19, sequence (P33261 whole entry): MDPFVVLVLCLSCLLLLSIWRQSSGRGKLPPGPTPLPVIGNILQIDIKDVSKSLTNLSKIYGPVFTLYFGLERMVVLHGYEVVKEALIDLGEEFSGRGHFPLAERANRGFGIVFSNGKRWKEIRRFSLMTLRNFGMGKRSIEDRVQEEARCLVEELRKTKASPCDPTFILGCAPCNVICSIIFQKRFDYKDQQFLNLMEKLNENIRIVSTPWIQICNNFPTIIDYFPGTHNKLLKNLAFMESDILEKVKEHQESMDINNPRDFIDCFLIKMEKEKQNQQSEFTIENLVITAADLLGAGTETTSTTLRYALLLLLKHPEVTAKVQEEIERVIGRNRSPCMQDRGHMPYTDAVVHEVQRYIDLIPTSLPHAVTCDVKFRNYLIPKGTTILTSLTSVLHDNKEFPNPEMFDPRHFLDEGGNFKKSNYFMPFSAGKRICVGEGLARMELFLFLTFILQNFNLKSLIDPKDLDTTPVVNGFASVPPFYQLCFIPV

## Cc1cc(C#N)cc(C)c1Oc1nc(NC2CCN(Cc3ccc(C(N)=O)cc3)CC2)nc2c1COC2
[1]
  Activity: Non-Toxic
[2]
  EC50: 0.0415 µM
[3]
  EC50: 0.007 µM
Cytochrome P450 2D6
  IC50: > 50 µM
[4]
  IC50: 0.83 µM
[5]
  solubility: 6.59 µg/mL (≈ 13.2 µM)
[6]
  AUC(0-t): 1550 ng·h/mL
[7]
  solubility: 198 µg/mL (≈ 397 µM)
[8]
  Tmax: 1.33 h
Cytochrome P450 1A2
  IC50: > 50 µM
Cytochrome P450 2C19
  IC50: > 50 µM
[9]
  EC50: 0.0084 µM
[10]
  F: 30.96%
[11]
  EC50: 0.019 µM
[12]
  Activity: Non-Toxic
[13]
  half-life: 1.09 h
[14]
  AUC(0-t): 500 ng·h/mL
[15]
  Activity: Non-Toxic
[16]
  AUC(0-inf): 543 ng·h/mL
[17]
  EC50: 0.0024 µM
[18]
  fraction unbound at 5 h, 2 µM: 0.082
[19]
  clearance: 61.5 mL/min/kg
[20]
  EC50: 0.0009 µM
[21]
  Ratio EC50: 5.3
[22]
  Drug recovery: 86.3%
[23]
  Activity: Non-Toxic
[24]
  solubility: 13.3 µg/mL (≈ 26.7 µM)
[25]
  EC50: 0.0044 µM
[26]
  Tmax: 1.98 min
[27]
  Ratio EC50: 0.6
[28]
  Ratio EC50: 11.9
[29]
  EC50: 12.7 µM
